mABHD4 FP: ABHD4 (mouse) inhibition, primary FP screen. Q8VD66. purified mABHD4, FP-Rh probe fluorescence polarization. inhibition, % at 8.92 µM. 370,000 tested, 0.54% active. AID 720543;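 active means inhibition exceeding the mean over every tested compound plus 3 SD, cut at about 30% in these data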;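 further: 0% = plate median of compound wells and 100% = S159A mutant with DMSO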
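System: mouse ABHD4 enzyme, wild type / Medium: HEPES pH 7.0, NaCl, Pluronic buffer / Reagent: FP-Rh activity-based fluorescent probe / Control set: S159A mutant high control, sample median low control / Detection: fluorescence polarization with parallel and perpendicular emission, 525/598 nm / Schedule: 45 min + 60 min at 25 °C / Compound dosing: 8.92 µM, single dose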
PME-1 inh: blocks human protein phosphatase methylesterase 1. Q9Y570. recombinant PME-1, FP-Rh probe fluorescence polarization. inhibition, % at 5.9 µM. 320,000 tested, 0.53% active. AID 2130;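 active means inhibition above the campaign mean of all compounds plus 3 SD, cut at about 26% in these data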;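 further: competitive labeling of PME-1 active site by serine hydrolase directed probe; 0% = PME-1 with DMSO and 100% = wells lacking PME-1 enzyme; inhibitors block probe labeling so polarization falls and inhibition rises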
HTRA1 inh: inhibitors of human serine peptidase HTRA1; Q92743; recombinant HTRA1, FP-rhodamine activity-based probe, fluorescence polarization; inhibition, % at 5.96 µM; 340,000 tested, 0.5% active; AID 504803; in the data active means inhibition above about 36%;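 further: 0% = enzyme with DMSO and 100% = wells lacking enzyme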
Fam108B counter: Fam108B inhibition, counter-screen for RBBP9 inhibitors; 300,000 tested, 0.33% active; recombinant Fam108B, FP-Rh probe fluorescence polarization; inhibition, % at 9.51 µM;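 active means inhibition above the screen mean inhibition plus 3 SD, computed separately per campaign, cut at about 18% in these data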;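 further: inhibitors lower polarization as less probe binds the enzyme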
SIAE primary: human SIAE inhibition, primary screen; Q9HAT2; SIAE FP-Rh probe binding, fluorescence polarization; inhibition, % at 9.66 µM; 370,000 tested, 0.69% active; AID 1053197;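 active means inhibition above a cutoff: mean of compounds within the control limits plus 3 SD of those, cut at about 17% in these data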;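 further: 0% = plate median of compound wells and 100% = probe without SIAE protein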
Target sequence (Q9HAT2 whole entry, looked up): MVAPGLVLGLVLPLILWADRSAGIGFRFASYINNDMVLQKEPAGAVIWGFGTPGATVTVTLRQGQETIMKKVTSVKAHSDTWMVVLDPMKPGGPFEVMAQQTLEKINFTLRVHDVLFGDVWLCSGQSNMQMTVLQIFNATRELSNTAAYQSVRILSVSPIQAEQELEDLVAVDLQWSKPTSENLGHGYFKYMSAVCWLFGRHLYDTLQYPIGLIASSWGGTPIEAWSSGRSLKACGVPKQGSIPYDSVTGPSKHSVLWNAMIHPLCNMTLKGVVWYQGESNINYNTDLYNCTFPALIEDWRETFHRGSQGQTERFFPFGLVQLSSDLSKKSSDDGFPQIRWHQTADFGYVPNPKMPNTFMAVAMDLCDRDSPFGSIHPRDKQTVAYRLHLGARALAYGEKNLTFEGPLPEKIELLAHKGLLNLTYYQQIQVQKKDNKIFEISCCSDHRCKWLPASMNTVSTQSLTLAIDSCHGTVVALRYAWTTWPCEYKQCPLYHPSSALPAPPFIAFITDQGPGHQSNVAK
TCR CD3 inh: inhibitors of human TCR-CD3 interaction; TAMRA-labeled TCR probe fluorescence, biochemical; inhibition, % at 9.4 µM; 360,000 tested, 0.37% active; AID 651800; in the data active means inhibition above about 19%;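 further: recombinant mutant TCR 2C K166C tagged with TAMRA read by polarization; 0% = receptor in buffer alone and 100% = receptor with positive control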
SIAE inh conf: confirmation of human SIAE inhibitors | AID 1117263 | shares compounds with SIAE primary | inhibition, % at 9.66 µM | 2,300 tested, 13% active | SIAE FP-Rh activity-based probe, fluorescence polarization;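 active means mean inhibition of the replicates above the hit cutoff set in the primary screen, cut at about 17% in these data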;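 further: 0% = SIAE with DMSO and probe and 100% = probe without SIAE; inhibitors lower polarization as more probe stays unbound to SIAE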
Numbers without * were called inactive. The list is not random: actives were taken first. Their share in the collection is about 1.8%.

For Oc1ccc(CC2CC3CCN2CC3)cc1O (configuration not stated) the results were mABHD4 FP 2, PME-1 inh 3, HTRA1 inh -4, Fam108B counter -1, SIAE primary 6 and TCR CD3 inh 0.
For CCCCCSc1cc(OC)c(CCN)cc1OC the results were mABHD4 FP 11, PME-1 inh -3, HTRA1 inh 6, Fam108B counter -1, SIAE primary 19*, TCR CD3 inh 6 and SIAE inh conf 2.
`OCC#CC[N+]1(CC#Cc2ccccc2)CCOCC1` gave mABHD4 FP -1, PME-1 inh 1, HTRA1 inh 2, Fam108B counter 2, SIAE primary 2 and TCR CD3 inh 4.
Screening N#CC[N+]1(CCCNP2(=O)C=C(c3ccccc3)OC(c3ccccc3)=C2)CCOCC1 returned mABHD4 FP -1, PME-1 inh 4, HTRA1 inh 3, Fam108B counter 7, SIAE primary 18*, TCR CD3 inh 0 and SIAE inh conf -4.
Screening Cn1c(O)c(/C=C2/C=CC=N2)c(=O)[nH]c1=O returned mABHD4 FP -4, PME-1 inh 3, HTRA1 inh 1, Fam108B counter 0, SIAE primary -2 and TCR CD3 inh 3.
`O=C1CC(c2cccnc2)=NN1c1ccccc1` gave mABHD4 FP 4, PME-1 inh -4, HTRA1 inh 4, Fam108B counter 7, SIAE primary 28*, TCR CD3 inh 7 and SIAE inh conf -7.
`CC1(O)CCC2C3CCC4=CC(=O)CCC4=C3C=CC21C` (configuration not stated) gave mABHD4 FP -3, HTRA1 inh -4, SIAE primary 19*, TCR CD3 inh 5 and SIAE inh conf 0.
Screening COc1cc(C(=S)N2CCOCC2)cc(OC)c1OC(=O)Cc1ccccc1 returned mABHD4 FP -3, PME-1 inh -1, HTRA1 inh -7, Fam108B counter 8, SIAE primary 19*, TCR CD3 inh 7 and SIAE inh conf 5.

Assay outcomes as filed in PubChem.
